Experimental findings from ChEMBL document CHEMBL1143542, “Structure-activity relationships of bivalent aminoglycosides and evaluation of their microbiological activities” (2005) are described below.

What all share (format): functional, organism-based
Experiment [1] deals with Pseudomonas aeruginosa. Nature of the experiment: Susceptibility testing against Pseudomonas aeruginosa PAE_NUH04; R=Resistant. The method in brief:
(§1)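 Disk diffusion susceptibility profiling of P. aeruginosa reference and clinical isolates against empirically used antipseudomonal antibiotics. Each isolate was categorised as susceptible, intermediate or resistant.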

For experiment [2], the system named is Pseudomonas aeruginosa. Nature of the experiment: Susceptibility testing against Pseudomonas aeruginosa PAE_NUH01; R=Resistant. The method in brief: as §1
Experiment [3] concerns Pseudomonas aeruginosa. Put plainly: Susceptibility testing against Pseudomonas aeruginosa PAE_NUH03; R=Resistant. The method in brief: as §1
Experiment [4] has as its system Pseudomonas aeruginosa. Put plainly: Susceptibility testing against Pseudomonas aeruginosa ATCC 27853; S=Susceptible. An outline of the steps: (§2)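 Disk diffusion susceptibility profiling against a panel of empirically used antipseudomonal antibiotics. Each strain was categorised as susceptible (S) or intermediate (I).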
Experiment [5] has as its system Pseudomonas aeruginosa. Nature of the experiment: Susceptibility testing against Pseudomonas aeruginosa PAE_NUH24; R=Resistant. An outline of the steps: as §1
Experiment [6] concerns Pseudomonas aeruginosa. Nature of the experiment: Susceptibility testing against Pseudomonas aeruginosa PAE_NUH06; R=Resistant. The method in brief:
as §1

The subject of experiment [7] is Pseudomonas aeruginosa. Put plainly: Susceptibility testing against Pseudomonas aeruginosa PAE_NUH23; R=Resistant. The method in brief: as §1
For experiment [8], the system named is Pseudomonas aeruginosa. Nature of the experiment: Susceptibility testing against Pseudomonas aeruginosa PAE_NUH07; R=Resistant. An outline of the steps:
as §1

Experiment [9] relates to Pseudomonas aeruginosa. Put plainly: Susceptibility testing against Pseudomonas aeruginosa PAE_NUH20; R=Resistant. The method in brief:
as §1

For experiment [10], the system named is Pseudomonas aeruginosa. Put plainly: Susceptibility testing against Pseudomonas aeruginosa PAE_NUH19; R=Resistant. The method in brief:
as §1

Experiment [11] concerns Pseudomonas aeruginosa. Put plainly: Susceptibility testing against Pseudomonas aeruginosa PAE_NUH18; R=Resistant. The method in brief:
as §1

Experiment [12] deals with Pseudomonas aeruginosa. Put plainly: Susceptibility testing against Pseudomonas aeruginosa PAE_NUH22; R=Resistant. An outline of the steps: as §1
For experiment [13], the system named is Pseudomonas aeruginosa. Put plainly: Susceptibility testing against Pseudomonas aeruginosa PAE_NUH17; S=Susceptible. An outline of the steps: as §2
In experiment [14] the test system is Pseudomonas aeruginosa. Put plainly: Susceptibility testing against Pseudomonas aeruginosa PAE_NUH21; R=Resistant. An outline of the steps:
as §1

The test system of experiment [15] is Pseudomonas aeruginosa. Put plainly: Susceptibility testing against Pseudomonas aeruginosa PAE_NUH02; R=Resistant. The method in brief:
as §1

Experiment [16] has as its system Pseudomonas aeruginosa. Nature of the experiment: Susceptibility testing against Pseudomonas aeruginosa PAE_NUH05; R=Resistant. An outline of the steps: as §1
Experiment [17] deals with Pseudomonas aeruginosa. Nature of the experiment: Susceptibility testing against Pseudomonas aeruginosa PAE_NUH25; R=Resistant. An outline of the steps:
as §1

The test system of experiment [18] is Pseudomonas aeruginosa. Put plainly: Susceptibility testing against Pseudomonas aeruginosa ATCC 27853; R=Resistant. An outline of the steps:
as §1

The subject of experiment [19] is Pseudomonas aeruginosa. Nature of the experiment: Susceptibility testing against Pseudomonas aeruginosa PAE_NUH25; S=Susceptible. An outline of the steps:
as §2

Experiment [20] concerns Pseudomonas aeruginosa. Nature of the experiment: Susceptibility testing against Pseudomonas aeruginosa PAE_NUH20; S=Susceptible. The method in brief:
as §2

The test system of experiment [21] is Pseudomonas aeruginosa. Put plainly: Susceptibility testing against Pseudomonas aeruginosa PAE_NUH21; S=Susceptible. An outline of the steps: as §2
Experiment [22] has as its system Pseudomonas aeruginosa. Nature of the experiment: Susceptibility testing against Pseudomonas aeruginosa PAE_NUH19; S=Susceptible. The method in brief:
as §2

Experiment [23] has as its system Pseudomonas aeruginosa. Nature of the experiment: Susceptibility testing against Pseudomonas aeruginosa PAE_NUH18; S=Susceptible. An outline of the steps:
as §2

Experiment [24] concerns Pseudomonas aeruginosa. Nature of the experiment: Susceptibility testing against Pseudomonas aeruginosa PAE_NUH22; S=Susceptible. An outline of the steps:
as §2

Experiment [25] deals with Pseudomonas aeruginosa. Nature of the experiment: Susceptibility testing against Pseudomonas aeruginosa PAE_NUH23; S=Susceptible. An outline of the steps:
as §2

Experiment [26] has as its system Pseudomonas aeruginosa. Nature of the experiment: Susceptibility testing against Pseudomonas aeruginosa PAE_NUH24; S=Susceptible. An outline of the steps:
as §2

In experiment [27] the test system is Pseudomonas aeruginosa. Put plainly: Susceptibility testing against Pseudomonas aeruginosa PAE_NUH07; S=Susceptible. The method in brief:
as §2

Molecules are shown by their SMILES.

Regarding `C[C@H]1[C@H](NC(=O)/C(=N\OC(C)(C)C(=O)O)c2csc(N)n2)C(=O)N1S(=O)(=O)O`, the Activity entry in experiment [1] is “Resistant”; in experiment [2], “Resistant”; in experiment [3] it was “Resistant”; in experiment [4] it was “Susceptible”; in experiment [5], “Resistant”; in experiment [6], “Resistant”. The Activity result in [7], in [8], in experiment [9], in [10], in [11] and in experiment [12] was “Resistant” throughout. Besides, the Activity entry in experiment [13] is given as “Susceptible”; in experiment [14] it was “Resistant”; in experiment [15] it was “Resistant”; in [16], “Resistant”; in experiment [17], “Resistant”.

As for `COc1cc(Cc2cnc(N)nc2N)cc(OC)c1OC.Cc1cc(NS(=O)(=O)c2ccc(N)cc2)no1`, the Activity result in experiment [1] is given as “Resistant”; in experiment [2], “Resistant”; in [18], “Resistant”; in [3] it was “Resistant”; in [5], “Resistant”; in experiment [19] it was “Susceptible”. Further, the Activity entry in experiment [6], in experiment [7], in experiment [8], in experiment [10], in experiment [11] and in experiment [12] was “Resistant” throughout. Further, the Activity entry in [20] is given as “Susceptible”; in [13], “Susceptible”; in experiment [14], “Resistant”; in experiment [15] it was “Resistant”; in experiment [16], “Resistant”.

On to `NCC[C@H](O)C(=O)N[C@@H]1C[C@H](N)[C@@H](O[C@H]2O[C@H](CN)[C@@H](O)[C@H](O)[C@H]2O)[C@H](O)[C@H]1O[C@H]1O[C@H](CO)[C@@H](O)[C@H](N)[C@H]1O`, for which the Activity result in experiment [1] is “Resistant”; in [2], “Resistant”; in experiment [3], “Resistant”; in [4], “Susceptible”; in experiment [21], “Susceptible”; in experiment [22], “Susceptible”. In addition, the Activity result in [19] is “Susceptible”; in [23], “Susceptible”; in [6], “Resistant”; in experiment [24], “Susceptible”; in experiment [25], “Susceptible”; in [20], “Susceptible”. For the same molecule, the Activity result in [13] is given as “Susceptible”; in experiment [26] it was “Susceptible”; in [15] it was “Resistant”; in experiment [16] it was “Resistant”; in experiment [27], “Susceptible”.
